CHOP UPR activ = apoptotic UPR (CHOP) activation | CHO-CHOP luciferase reporter, luminescence; percent of tunicamycin response over DMSO baseline | actives 0.34% (n = 330,000) | activation, % at 10 µM;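 active means at 10 µM dose, activation of 40% or more, normalized to positive control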;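 further: 100% = tunicamycin at 10 µg/mL and 0% = DMSO alone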
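Material: CHO-CHOP cells, stable luciferase reporter of PERK-eIF2a-CHOP signalling; quantity: 500 reporter cells seeded per well; buffer or medium: F12 medium containing 10% fetal bovine serum; compound: one dose, 10 µM in 0.5% DMSO; incubation: 6 h compound treatment, 37 °C; measured by: Steady-Glo luciferase luminescence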
CHOP inh = CHOP inhibition in unfolded protein response; CHO-K1 CHOP-promoter luciferase, tunicamycin-induced, 15-18 h; inhibition, % at 10 µM; actives 3.8% (n = 220,000); AID 2732;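 active means compounds that reduced the stress-induced luciferase reporter signal by more than about 70% of percent inhibition, limit read from the data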;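 further: 0% = tunicamycin plus vehicle and 100% = wells without tunicamycin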
UPR XBP1 act = adaptive UPR (XBP1) activation; CHO-XBP1 luciferase reporter, IRE1-XBP1 UPR activation, luminescence; percent of tunicamycin response, DMSO as zero; actives 0.33% (n = 330,000); activation, % at 20 µM;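 active means versus positive control, 20 µM dose yields 30% or more activation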;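 further: 100% = tunicamycin at 10 µg/mL and 0% = DMSO only wells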
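Assay system: CHO-XBP1 luciferase reporter cells; Schedule: 6 h treatment, 37 °C; Detection: glow luminescence from Steady-Glo reagent; Benchmarks: high control tunicamycin 10 µg/mL final, low control DMSO vehicle only.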
Bfl-1 A1 inh = inhibitors of the anti-apoptotic protein A1, read as caspase activation | MEF A1-2A-BIM cells, Caspase-Glo 3/7 luminescence, 3 h; percent of clofoctol response, vehicle zero | caspase activation, % (concentration not given with the values) | actives 0.066% (n = 330,000);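 active means over half of replicate activation scores above 10%, or exactly half above 10 with the replicate mean above 10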
* = called active by the depositor; . = no result shown. Only a selection was taken, and hits are over-represented in it overall.

SMILES | CHOP UPR activ | CHOP inh | UPR XBP1 act | Bfl-1 A1 inh
O=C1NC(=O)N(Cc2ccc(F)cc2)C(=O)/C1=C\C=C\c1ccco1 | -1.5 | 0.0 | -1.4 | 0.7
O=C1NC(=S)NC(=O)C1=Cc1cccc2cc3ccccc3cc12 | . | 107.8* | . | .
Brc1ccc(CN2CCNCC2)s1 | -3.0 | 70.8* | -2.9 | 0.1
CCOC(=O)c1ccc(NC(=O)C2C3C=CC(O3)C2C(=O)O)cc1 (stereo not drawn) | -0.1 | 31.3 | -0.2 | 0.5
CC(C)CCCn1c(O)c(/C=C2/C=CC=N2)c(=O)[nH]c1=O | 0.9 | 85.1* | 3.0 | 0.2
CC(=O)O[C@@H]1/C=C/[C@](C)(O)C[C@@H](C)C/C=C/[C@H]2[C@H](O)[C@@](C)(O)[C@@H](C)[C@H]3[C@H](Cc4ccccc4)NC(=O)[C@@]312 | 1.2 | . | 0.7 | 0.0
C=CCNC(=O)c1c(N)n(Cc2ccco2)c2nc3ccccc3nc12 | -0.4 | 76.9* | -2.8 | 1.1
Nc1c(C(=O)NCCc2ccccc2)c2nc3ccccc3nc2n1CCN1CCOCC1 | -0.6 | 88.5* | 2.7 | 0.4
O=C1NC(=S)N(c2ccccc2F)C(=O)/C1=C\c1cccs1 | 4.1 | 83.5* | -6.6 | -0.4
CC[C@]12CC[C@H](O)CC1=CCC1C2CC[C@]2(C)C(=O)CCC12 (stereo partly drawn) | 0.5 | . | -2.2 | -0.5
COc1cccc(NP(=O)(Oc2ccccc2Cl)Oc2ccccc2Cl)c1 | 0.3 | 91.0* | -2.0 | -0.1
N[C@@H]1C[C@H]1c1ccccc1 | 1.9 | . | -6.2 | 1.2
C1=C(c2c[nH]c3ccccc23)CCNC1 | 1.1 | 76.5* | 2.0 | -0.3
Cc1cccc(C)c1NC(=O)c1cccn(Cc2ccc3c(c2)OC(F)(F)O3)c1=O | 1.6 | 85.9* | 1.7 | -0.9
O=c1[nH]c(=O)n(CCC2=CCCCC2)c(O)c1/C=N/Nc1cccc2ccccc12 | -0.5 | 71.4* | -2.4 | -0.1
Cc1ccccc1N1C(=O)NC(=O)/C(=C\c2cc(Br)c(N3CCOCC3)o2)C1=O | 17.8 | 72.3* | 3.3 | 0.4
Cc1cc(O)c(CN2CCN(c3ccccc3)CC2)cc1C | 0.1 | 82.1* | -4.3 | 0.6
c1ccc2c(CN3CCCCCC3)c[nH]c2c1 | 7.5 | -23.1 | 12.0 | 0.9
O=C(c1cc(S(=O)(=O)N2CCC3(CC2)OCCO3)ccc1F)N1CCC2(CC1)OCCO2 | 1.7 | -19.2 | -3.4 | 0.5
CC1CCC(C(C)C)C(OC(=O)COC(=O)c2ccccc2N)C1 (stereo not drawn) | 1.1 | 60.6 | 0.9 | 0.5
C=CCc1cc(C=C2C(=O)N(C)C(=O)N(C)C2=O)cc(OCC)c1OCc1ccccc1 | -0.5 | 88.5* | -2.9 | -0.5
CCN1CCN(S(=O)(=O)c2ccc(Cl)nc2)CC1 | 0.3 | 23.7 | 7.1 | -0.1
O=C(CNC(=O)c1ccc(Br)cc1)Nc1ccc(Br)cc1C(=O)c1ccccc1 | -0.3 | 76.9* | 1.0 | 0.3
CC[C@H](C)[C@@H]1O[C@@]2(C=CC1C)CC1C[C@@H](CC=C(C)C(O[C@H]3CC(OC)C(O[C@H]4CC(OC)C(O)C(C)O4)C(C)O3)C(C)C=CC=C3CO[C@@H]4C(O)C(C)=C[C@@H](C(=O)O1)[C@]34O)O2 (stereo partly drawn) | 35.9 | . | 50.1* | -0.1
Cc1cc2c(C(F)(F)F)cc(=O)oc2c2c1NCCC2 | 2.1 | 56.1 | -0.9 | -0.7
SMILES | CHOP UPR activ | CHOP inh | UPR XBP1 act | Bfl-1 A1 inh
CC(C)c1ccc(N2C(=O)NC(=O)/C(=C/C=C/c3ccco3)C2=O)cc1 | . | 103.2* | . | 0.6
Cc1ccc(O)c(CN2CCN(c3ccccc3)CC2)c1 | 0.3 | 60.7 | 0.1 | 1.1
CC1(C)C2SCC(=O)N2CCN1CC(=O)NN (stereo not drawn) | 0.4 | 84.0* | 1.2 | 0.2
CN(C)C(=O)Oc1cccc2c(OC(=O)N(C)C)cccc12 | -0.1 | -2.7 | 2.9 | -0.8
CC(C)CCNC(=O)c1c(N)n(CC2CCCO2)c2nc3ccccc3nc12 (stereo not drawn) | 1.2 | 76.1* | 0.7 | 0.2
Cc1ccc(C)c(NC(=O)CSc2nnc([C@@H](N)Cc3c[nH]c4ccccc34)o2)c1 | -0.1 | 8.6 | 0.6 | 1.1
CCOc1ccc(N2C(=O)/C(=C/c3ccco3)C(=O)NC2=S)cc1 | 37.5 | . | -4.9 | 0.5
O=C1CC(c2ccccc2)CN1 (stereo not drawn) | 2.8 | 10.9 | -0.5 | 0.0
O=C1NC(=O)C2(Cc3ccccc3N3CCCC32)C(=O)N1c1cccc(Cl)c1 (stereo not drawn) | -0.6 | 11.7 | 1.0 | 1.3
Cc1cccc(NC(=O)N2C[C@H]3C[C@@H](C2)c2cccc(=O)n2C3)c1 | 0.7 | . | -1.5 | -0.4
COc1ccccc1N1CCN(Cc2ccc(Cl)cc2Cl)CC1 | 0.1 | 25.8 | -1.9 | 0.3
CCOP(=O)(OCC)C(NC(=O)CN1C(=O)c2ccccc2S1(=O)=O)C(Cl)(Cl)Cl (stereo not drawn) | -0.2 | -24.0 | 0.4 | 0.1
COc1ccc(CN2CCN(c3ccccc3)CC2)c(C)c1C | 0.9 | 80.2* | 1.8 | 0.6
C[C@@H]1NCCc2cc(O)c(O)cc21 | -2.6 | . | -6.2 | -0.6
COc1ccc(CCNC(=O)c2c(N)n(CCN3CCOCC3)c3nc4ccccc4nc23)cc1 | 3.3 | 75.7* | 1.2 | -1.7
CCOC(=O)C1=CC(=C2C(=O)N(CC)C(=S)N(CC)C2=O)c2ccccc2O1 | -0.9 | -5.6 | -3.1 | -0.7
CCCCn1c(N)c(C(=O)NCCN2CCOCC2)c2nc3ccccc3nc21 | 0.2 | 27.7 | 3.0 | 0.2
CCCC(C)C1C(C#N)=C(N)Oc2c1c(=O)oc1ccccc21 (stereo not drawn) | 1.7 | 76.4* | -2.3 | -0.3
CN1C(=O)/C(=C\c2ccc(Br)s2)C(=O)NC1=S | . | . | . | 0.1
O=c1[nH]c(=O)n(CCC2=CCCCC2)c(O)c1/C=N/Nc1ccccc1 | 1.8 | 61.3 | -0.9 | -1.2
Cc1ccc(N2C(=O)NC(=O)C3(Cc4ccccc4N4CCN(c5ccccc5)CC43)C2=O)cc1 (stereo not drawn) | -0.2 | 70.5* | 3.6 | -0.1
CC(=O)O[C@@H]1/C=C/[C@](C)(O)C[C@@H](C)C/C=C/[C@H]2[C@@H]3O[C@]3(C)[C@@H](C)[C@H]3[C@H](Cc4ccccc4)NC(=O)[C@@]312 | 1.9 | . | -2.3 | 6.4*
CCCCCc1nc2ccccc2c(=O)n1-c1ccccc1[N+](=O)[O-] | 2.3 | -4.1 | -2.7 | 0.3
O=c1cc(C(F)(F)F)c2cc3c4c(c2o1)CCCN4CCC3 | -0.3 | 93.1* | -1.3 | 0.5
C=CCc1cc(C=C2C(=O)NC(=O)NC2=O)cc(OC)c1OCc1ccc(C(=O)O)cc1 | -0.3 | 0.9 | -6.4 | 1.4
Cc1cccc(CN2CCN(c3ccc(Cl)cc3)CC2)c1 | 1.2 | 82.6* | 1.3 | 0.4
CCC12CN3CCN(CC(C3)/C1=N/NC(N)=O)C2 | -0.7 | 31.4 | 1.9 | 0.2

Compound activity from PubChem BioAssay.
